# Measured values from different studies.
# Protocols differ between the studies behind these lines.
# Target: SNF-related serine/threonine-protein kinase (SNRK, Homo sapiens, UniProt Q9NRH2)
# Residues used in one study (Q9NRH2 1-765): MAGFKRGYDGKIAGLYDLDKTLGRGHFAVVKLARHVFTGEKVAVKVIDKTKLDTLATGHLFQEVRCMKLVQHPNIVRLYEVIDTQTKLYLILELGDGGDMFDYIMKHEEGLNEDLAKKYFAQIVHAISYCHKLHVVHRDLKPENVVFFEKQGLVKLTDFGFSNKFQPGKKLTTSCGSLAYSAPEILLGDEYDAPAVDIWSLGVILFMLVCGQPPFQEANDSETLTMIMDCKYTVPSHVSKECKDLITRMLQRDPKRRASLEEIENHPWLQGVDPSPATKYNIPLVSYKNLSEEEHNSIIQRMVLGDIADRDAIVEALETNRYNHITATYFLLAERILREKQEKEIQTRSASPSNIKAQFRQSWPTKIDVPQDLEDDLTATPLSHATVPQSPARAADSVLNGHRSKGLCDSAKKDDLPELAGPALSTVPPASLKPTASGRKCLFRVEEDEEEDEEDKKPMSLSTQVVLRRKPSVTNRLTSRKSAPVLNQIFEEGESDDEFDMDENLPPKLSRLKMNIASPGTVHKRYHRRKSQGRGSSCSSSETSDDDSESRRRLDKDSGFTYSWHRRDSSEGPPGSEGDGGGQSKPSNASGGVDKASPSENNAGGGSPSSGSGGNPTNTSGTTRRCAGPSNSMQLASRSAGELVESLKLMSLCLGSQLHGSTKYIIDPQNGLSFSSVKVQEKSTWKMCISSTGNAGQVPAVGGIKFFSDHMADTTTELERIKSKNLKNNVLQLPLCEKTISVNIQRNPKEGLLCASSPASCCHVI
Structure (SMILES),observed,action,method,concentration,endpoint,value
Cc1cnc(NC2CCOCC2)nc1-n1cnc(C(=O)NC(CN)c2cc(F)cc(Cl)c2)c1 (stereo not drawn),enzyme activity,inhibitor,radiometric,1 µM,remaining activity,100%
CN1CC(Oc2cnc(C#N)cc2-c2ccn3nc(NC(=O)C4CC4)cc3c2)C1,enzyme activity,inhibitor,,1 µM,inhibition,-12%
Cc1ccc(NC(=O)c2ccc(C)c(C(F)(F)F)c2)cc1C#Cc1nn(C2CCC(O)CC2)c2ncnc(N)c12 (stereo not drawn),cell-free assay,,,10 µM,remaining signal,92%
Nc1ncnc2occ(-c3ccc(NC(=O)Nc4cc(C(F)(F)F)ccc4F)cc3)c12,cell-free assay,inhibitor,,20 µM,remaining signal,64%
Cc1cc(NC(=O)c2cccc3cc(-c4cccc5[nH]nc(N)c45)ccc23)ccc1F,enzyme activity,inhibitor,,0.1 µM,activity vs control,109%
O=C(Nc1cnn(-c2csc(C(=O)NC3COC3)c2)c1)Nc1ccccc1Cl,enzyme activity,inhibitor,,5 µM,remaining activity,96.8%
COc1cccc2c(NCc3ccccc3)nc(-n3c(N)nc4ccccc43)nc12,target engagement in cells,inhibitor,chemoproteomics,20 mM,inhibition,1.2%
Cc1sc(C(=O)NC2COC2)cc1-n1cc(NC(=O)Nc2c(F)cccc2Cl)cn1,enzyme activity,inhibitor,,10 µM,remaining activity,102%
CNC(=O)Nc1ccc2c(c1)CC[C@@]21OC(=O)N(CC(=O)N(Cc2ccc(F)cc2)[C@@H](C)C(F)(F)F)C1=O,cell-free assay,,competition with immobilised ligand,1 µM,remaining binding,96%
COc1cc(Cl)c(C(=O)N[C@@H](CN[C@H]2CC[C@@H](N)CC2)Cc2ccc(C#N)cc2)cc1-c1ccc(CN[C@H](C)c2ccc(C)cc2)o1,enzyme activity,inhibitor,,1 µM,remaining activity,104%
c1ccc(CNc2nc(N3CCOc4ccccc43)nc3c2CCCC3)cc1,target engagement in cells,inhibitor,chemoproteomics,20 mM,inhibition,0.3%
C[C@@H]1CN(c2cc(-c3nn(C)c4ccc(OC5(C)CC5)cc34)ncn2)C[C@H](C)O1,cell-free assay,,competition with immobilised ligand,1 µM,remaining binding,92%
